The values that follow come from ChEMBL document CHEMBL4402562, “Discovery of Novel Peptidomimetic Boronate ClpP Inhibitors with Noncanonical Enzyme Mechanism as Potent Virulence Blockers in Vitro and in Vivo” (J Med Chem, 2020).

Active and inactive are the calls of the source. No cut-off for these calls is given here.

The target of series [1] is T1, ATP-dependent Clp protease proteolytic subunit (Staphylococcus aureus (strain NCTC 8325)) (UniProt Q2G036).
T1 sequence (whole entry): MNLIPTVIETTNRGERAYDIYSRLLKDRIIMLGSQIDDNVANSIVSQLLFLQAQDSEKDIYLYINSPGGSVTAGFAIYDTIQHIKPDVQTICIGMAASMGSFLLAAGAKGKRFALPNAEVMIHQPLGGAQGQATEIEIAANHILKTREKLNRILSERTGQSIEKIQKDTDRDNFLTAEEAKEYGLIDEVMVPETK
The series can be described thus: Binding affinity to N-terminal His6-sumo-tagged full length Staphylococcus aureus ClpP expressed in Escherichia coli […] assessed as change in melting temperature at 100 uM by differential scanning calorimetry analysis. In a few lines: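 DSC: SaClpP at 0.5 mg/mL (25 μM) incubated at RT with 100 μM inhibitor in assay buffer. Scanned at 1 °C/min over 30–90 °C, with a buffer-buffer scan subtracted. Tm taken as the thermogram peak maximum. Run once, single sample.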
(In general: In DSC, transitions show as peaks or steps in heat flow.)

Series [2] in a line: Induction of hemolysis in sheep erythrocytes by measuring hemoglobin release incubated for 15 mins. It counts as cell-based, Ovis aries, Erythrocyte. Summed up: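 Serially diluted compound mixed directly with 2% sheep erythrocytes in 10 mM Tris pH 7.4, 0.9% NaCl. Buffer served as negative and water as positive control. After 1,500 rpm, 15 min spin, released hemoglobin read at 545 nm. Three experiments, triplicate tubes.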

The nature of series [3]: Cytotoxicity in human HeLa cells assessed as reduction in cell viability incubated for 24 hrs by MTT assay. The series is classed as cell-based. Summed up: (§1)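 MTT assay. HeLa (3×10^3 cells) or HepG2 (4×10^3 cells) seeded in DMEM and grown 24 h, then given compound for a further 24 h. Absorbance read at 570 nm against DMSO wells. GI50 from dose-response fit; three experiments, triplicate wells.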
(In general: Tetrazolium assays rely on reduction of a dye to a coloured formazan, in cell work by metabolically active cells.)

Series [4] concerns the target T2, ATP-dependent Clp protease proteolytic subunit (Staphylococcus aureus (strain NCTC 8325), UniProt Q2G036).
T2 sequence (Q2G036 whole entry): T1 sequence (whole entry)
Briefly: (§2) Inhibition of N-terminal His6-sumo-tagged full length Staphylococcus aureus ClpP expressed in Escherichia coli […] pre-incubated for 10 mins before Suc-LY-AMC addition and measured after 1 hr by fluorescence based assay. In a few lines:
(§3)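 SaClpP (1 μM monomer) in 100 mM Hepes pH 7.0, 100 mM NaCl. Preincubated 10 min at RT with inhibitor, two-fold dilutions over 8 steps from 100 μM. Suc-LY-AMC at 200 μM, 380/440 nm recorded for 1 h at 37 °C, slopes normalized to DMSO. For kinact/Ki, inhibitor premixed with substrate and reaction started by enzyme, fitted by least squares. Thrice, triplicate wells.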

The target in series [5] is T1, ATP-dependent Clp protease proteolytic subunit (Staphylococcus aureus (strain NCTC 8325)). Described as §2. Summed up:
as §3

The nature of series [6]: Cytotoxicity in human HepG2 cells assessed as reduction in cell viability incubated for 24 hrs by MTT assay. The series is classed as cell-based. In a few lines:
as §1

Series [7] concerns the target T1, ATP-dependent Clp protease proteolytic subunit (Staphylococcus aureus (strain NCTC 8325)). Briefly: Inhibition of N-terminal His6-sumo-tagged full length Staphylococcus aureus ClpP expressed in Escherichia coli […] assessed as enzyme activity recovery level at 20-fold molar excess pre-incubated for 10 mins before Suc-LY-AMC addition and measured after 1 hr followed by dialysis up to 72 hrs by fluorescence based assay relative to control. Also on record: scale not given: the % may be the effect or the level left. In a few lines: (§4)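 ClpP (1 μM, 100 mM Hepes pH 7.0, 100 mM NaCl) incubated 1 h at RT with 20-fold molar excess inhibitor or DMSO. Dialyzed at 4 °C, buffer changed after 6 h and then every 24 h. Aliquots assayed for peptidase activity with Suc-LY-AMC. Thrice, single sample.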

In series [8] the target is T2, ATP-dependent Clp protease proteolytic subunit. The series can be described thus: Inhibition of ClpP in methicillin-resistant Staphylococcus aureus ATCC 33591 assessed as reduction in bacteria-induced hemolysis of sheep erythrocytes by measuring hemoglobin release incubated for 15 mins.
Series [9] addresses T1, ATP-dependent Clp protease proteolytic subunit (Staphylococcus aureus (strain NCTC 8325)). Briefly: Inhibition of N-terminal His6-sumo-tagged full length Staphylococcus aureus ClpP expressed in Escherichia coli […] (DE3) assessed as Kinact/Ki ratio […] and measured after 1 hr by fluorescence based assay.
In series [10] the test system is Staphylococcus aureus. Briefly: Growth inhibition of methicillin-resistant Staphylococcus aureus ATCC 33591 up to 64 uM incubated for 18 hrs by broth microdilution method. The series is classed as functional, organism-based. In a few lines:
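MRSA ATCC 33591 at ~5×10⁵ CFU/mL in MHB with graded compound concentrations vs DMSO; OD600 growth curves over 18 h; three experiments, triplicate wells. MIC by CLSI broth microdilution in CAMHB, 0.5-256 µg/mL, 18 h at 37 °C, lowest concentration with no visible growth.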
In general terms: In broth dilution the organism is exposed to a series of concentrations in liquid medium.

The subject of series [11] is Staphylococcus aureus. The series can be described thus: Inhibition of Staphylococcus aureus ClpXP expressed in Escherichia coli […] at 1 to 100 uM using FITC-casein substrate in presence of ATP-regenerating system incubated for 50 mins by fluorescence based assay. Summed up:
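3.6 μM SaClpP with 3 μM SaClpX in 25 mM Hepes pH 7.5, 20 mM MgCl2, 30 mM KCl, 0.03% Tween 20, 10% glycerol, 2 mM DTT. ATP regeneration: 4 mM ATP, 20 U/mL creatine kinase, 16 mM creatine phosphate. FITC-casein 0.048 mg/mL, 494/521 nm for 50 min; slope 300–1200 s vs DMSO. Thrice, triplicate wells.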

The nature of series [12]: Inhibition of AlgW (unknown origin) up to 100 uM pre-incubated for 10 mins before Abz-T-V-A-W-pNA addition and measured after 1 hr by fluorescence based assay.
The target in series [13] is Coagulation factor X (Homo sapiens) (UniProt P00742). Briefly: Inhibition of human F10a up to 100 uM pre-incubated for 10 mins before Pefachrome Fxa addition and measured after […] based assay.
Coagulation factor X (Homo sapiens), sequence (P00742 41-179 limits assumed): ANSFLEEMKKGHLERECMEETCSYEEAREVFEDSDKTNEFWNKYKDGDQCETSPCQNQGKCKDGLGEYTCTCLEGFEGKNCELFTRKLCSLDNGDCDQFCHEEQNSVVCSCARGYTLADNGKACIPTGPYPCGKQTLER
Coagulation factor X (Homo sapiens), sequence (P00742 235-488 limits assumed): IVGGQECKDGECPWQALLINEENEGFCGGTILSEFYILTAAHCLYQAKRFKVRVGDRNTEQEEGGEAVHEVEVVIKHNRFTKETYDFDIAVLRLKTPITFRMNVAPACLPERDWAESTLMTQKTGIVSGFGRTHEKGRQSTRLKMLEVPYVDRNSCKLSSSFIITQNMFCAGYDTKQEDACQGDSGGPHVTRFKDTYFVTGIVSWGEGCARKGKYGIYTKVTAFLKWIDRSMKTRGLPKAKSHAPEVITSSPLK
A short description of series [14]: Inhibition of human ClpP (57 to 277 residues) expressed in Escherichia coli […] pre-incubated for 10 mins before Ac-WLA-AMC addition and measured after 1 hr by fluorescence based assay relative to control. Summed up: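 hClpP (3.5 μM monomer) in 25 mM Tris-HCl pH 8.0, 100 mM KCl. Preincubated 10 min at RT with inhibitor, two-fold dilutions over 8 steps from 100 μM. Then 100 μM Ac-WLA-AMC, 380/440 nm for 1 h at 37 °C, slopes normalized to DMSO. Thrice, triplicate wells.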

The target in series [15] is 20S proteasome (Homo sapiens) (UniProt P49721+P20618+P28074+P28062+P28065+P28072+P25786+P25787+P25788+P25789+P28066+P60900+O14818+Q8TAA3+P40306+A5LHX3+P49720+P28070+Q99436). The series can be described thus: Inhibition of 20S proteasome (unknown origin) pre-incubated before Suc-LLVY-AM addition and measured after 1 hr by fluorescence based assay. The series is classed as protein-complex assay.

Series [16] can be described thus: Inhibition of Pseudomonas aeruginosa ClpP1 expressed in Escherichia coli […] pre-incubated for 10 mins before Suc-LY- AMC addition and measured after 1 hr by fluorescence based assay relative to control. In a few lines:
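PaClpP1 (0.5 μM monomer) in 25 mM Tris-Cl pH 7.5, 150 mM NaCl. Preincubated 10 min at RT with inhibitor, two-fold dilutions over 8 steps from 50 μM. Then 50 μM Suc-LY-AMC, 380/440 nm for 1 h at 37 °C, slopes normalized to DMSO. Thrice, triplicate wells.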

Series [17] concerns the target T1, ATP-dependent Clp protease proteolytic subunit (Staphylococcus aureus (strain NCTC 8325)). The series can be described thus: Inhibition of N-terminal His6-sumo-tagged full length Staphylococcus aureus ClpP expressed in Escherichia coli […] at 20-fold molar excess pre-incubated for 10 mins before Suc-LY-AMC addition and measured after 1 hr followed by dialysis for 72 hrs by fluorescence based assay relative to control. In a few lines:
as §4

On to `CC(C)Cc1ccc(C(C)C(=O)N[C@@H](Cc2c[nH]c3ccccc23)C(=O)N[C@@H](CC(C)C)B(O)O)cc1` (stereo partly specified), for which, in [1], the ΔTm (commonly the change in melting temperature against a reference sample) is 29.5 to 42.2 °C. For the same compound, in [2], the concentration for 50% haemolysis (HC50) (commonly the concentration that lyses half of the red blood cells) at 0.25 h was above 500 µM. In addition, the GI50 (usually the concentration that inhibits growth by half) at 24 h in [3] stood at 71.2 µM; in series [6], 54.8 µM. For the same compound, the concentration for half-maximal inhibition (IC50) (commonly the concentration at which inhibition is half-maximal) in series [4] amounted to 1.9 µM. For the same compound, the inhibition result in series [5] was “Dose-dependent effect”. Moreover, the Activity in [7] came out at 100%. Further, the EC50 in [8] came to 2.6 µM. For the same compound, the Ratio in series [9] was 8 ×10² /s.M. The “growth inhibition (GI)” value in series [10] is “inactive”.

`CC(C)C[C@H](NC(=O)CNC(=O)c1cc(Cl)ccc1Cl)B(O)O` [IXAZOMIB] registered a 50% haemolytic concentration (HC50) at 0.25 h in [2] of 408 µM. Moreover, the 50% growth inhibitory concentration (GI50) at 24 h is 182 µM in series [3] and above 200 µM in series [6]. This compound also yielded an IC50 in [4] of 5.3 to 5.7 µM. The inhibition result in series [5] is “Dose-dependent effect”. The EC50 in series [8] was 3.6 µM. Moreover, the Ratio in series [9] worked out at 2.4 ×10² /s.M.

On to `CC(C)C[C@H](NC(=O)[C@H](Cc1ccccc1)NC(=O)c1cnccn1)B(O)O` [BORTEZOMIB], for which the ΔTm in series [1] is 29.5 to 42.2 °C. Moreover, the concentration for 50% haemolysis (HC50) at 0.25 h in [2] is above 500 µM. Also, in series [11], the inhibition result is “inactive”. Also, the GI50 at 24 h was determined as 168 µM in series [3] and 101 µM in [6]. The compound also displayed an IC50 in series [4] of 5.3 µM. Further, the inhibition entry in series [5] was “Dose-dependent effect”. The Activity in series [7] came out at 100%. In addition, in series [8], the EC50 was 23.5 µM. In addition, the Ratio in series [9] amounted to 2.2 ×10² /s.M.

On to `COc1ccc(C(=O)N[C@@H](Cc2ccccc2)C(=O)N[C@@H](CC(C)C)B(O)O)c(C)c1`, for which the ΔTm in series [1] was 29.5 to 42.2 °C. This compound also yielded an HC50 at 0.25 h in series [2] above 500 µM. The GI50 at 24 h in series [3] and in series [6] was above 200 µM each time. In series [4], half-maximal inhibition (IC50) required 1.5 µM. Also, in series [5], the inhibition entry was “Dose-dependent effect”. For the same compound, the Activity in series [7] came out at 100%. Also, the EC50 in series [8] was determined as 14.8 µM. Also, the Ratio in series [9] amounted to 9.1 ×10² /s.M.

For `CC(C)Cc1ccc(C(C)C(=O)N[C@@H](Cc2ccc(O)cc2)C(=O)N[C@@H](CC(C)C)B(O)O)cc1` (stereo partly specified), the inhibition entry in series [12] and in [13] was “inactive” in each case. Also, the ΔTm in [1] fell in the range of 29.5 to 42.2 °C. The compound further had an HC50 at 0.25 h in [2] above 500 µM. For the same compound, the values for the IC50 in series [14], in series [4] and in [16] were 3 to 25 µM, 1.4 µM and 3 to 25 µM, respectively. In addition, the inhibition result in series [15] is “Active”. In addition, the 50% growth inhibitory concentration (GI50) at 24 h in series [3] worked out at 83 µM; in series [6] it was 117 µM. The inhibition entry in series [5] is “Dose-dependent effect”. Also, in series [7], the Activity was determined as 100%. The EC50 in series [8] was 9.6 µM. For the same compound, the Ratio in series [9] is 7.2 ×10² /s.M.

For `COC(=O)c1ccc(OC(=O)CCc2cc(OC)c(OC)c(OC)c2)cc1`, in [1], the result was inactive. Besides, the inhibition result in [17] was “Active”.

Take `COc1ccc(C(=O)N[C@@H](Cc2ccccc2)C(=O)N[C@@H](CC(C)C)B(O)O)cc1`: the inhibition entry in [12] and in series [13] was “inactive” each time. Moreover, the ΔTm in series [1] is 29.5 to 42.2 °C. For the same compound, the HC50 at 0.25 h in [2] was above 500 µM. In addition, the half-maximal inhibitory concentration (IC50) in series [14] is 3 to 25 µM; in [4], 1.9 µM; in series [16], 3 to 25 µM. Further, the inhibition result in series [15] was “Active”. Further, the GI50 at 24 h in [3] is 196 µM; in series [6], above 200 µM. The inhibition entry in series [5] is “Dose-dependent effect”. Moreover, the Activity in series [7] was 100%. Besides, the EC50 in series [8] turned out to be 3.3 µM. Besides, the Ratio in [9] was found to be 6.7 ×10² /s.M.
